In ChEMBL document CHEMBL1132944, “Poly(N-acryl amino acids): a new class of biologically active polyanions” (2000):

Assays:
Assay type in all cases: functional
[1] = Anti-coagulation activity evaluated as activated partial thromboplastin time (APTT) of the non-sulfated compound determined for 25 ug/mL in pooled normal plasma
Method in brief: (§1)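 Activated partial thromboplastin time was measured in pooled normal human plasma with a commercial liquid silica-activator APTT kit. Polymer was added to the plasma, and clotting time was recorded in seconds. Plasma without polymer served as the control, and heparin was the positive control.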

[2] = Anti-coagulation activity evaluated as activated partial thromboplastin time (APTT) of the sulfated compound determined for 25 ug/mL in pooled normal plasma; method in brief: as §1
[3] = Anti-coagulation activity evaluated as activated partial thromboplastin time (APTT) determined for 25 ug/ml in pooled normal plasma; method in brief: as §1
[4] = Anti-coagulation activity evaluated as activated partial thromboplastin time (APTT) determined for 250 ug/ml in pooled normal plasma; method in brief: as §1

For CCC(C)C(=O)N[C@H](Cc1ccc(OS(=O)(=O)[O-])cc1)C(=O)[O-].[Na+].[Na+] (stereo partly drawn), the APTT [1] was 35 s and the APTT [2] was 45 s.
In the case of CCC(C)C(=O)NCC(=O)O (stereo not drawn), the APTT [3] was 40 s.
CCC(C)C(=O)N[C@H](Cc1ccccc1)C(=O)[O-].[Na+] (stereo partly drawn) gave an APTT [3] of 56 s and an APTT [4] of 109 s.
Compound CCC(C)C(=O)N[C@H](Cc1ccc(O)cc1)C(=O)[O-].[Na+] (stereo partly drawn) has an APTT [3] of 32 s.
For CCC(C)C(=O)N[C@H](CCCCN)C(=O)[O-].[Na+] (stereo partly drawn), the APTT [3] was 33 s.
CCC(C)C(=O)N[C@H](CCC(=O)[O-])C(=O)[O-].[Na+].[Na+] (stereo partly drawn) gave an APTT [3] of 56 s and an APTT [4] of 75 s.
Compound CCC(C)C(=O)N1CCC[C@@H]1C(=O)[O-].[Na+] (stereo partly drawn) has an APTT [3] of 55 s and an APTT [4] of 109 s.
For CCC(C)C(=O)N[C@H](CC(C)C)C(=O)[O-].[Na+] (stereo partly drawn), the APTT [3] was 36 s.
In the case of CCC(C)C(=O)N[C@H](CO)C(=O)O (stereo partly drawn), the APTT [3] was 39 s.
Work on CCC(C)C(=O)N[C@H](COS(=O)(=O)[O-])C(=O)[O-].[Na+].[Na+] (stereo partly drawn) yielded an APTT [1] of 32 s and an APTT [2] of 35 s.
CCC(C)C(=O)N[C@H](Cc1c[nH]cn1)C(=O)[O-].[Na+] (stereo partly drawn) showed an APTT [3] of 30 s.
With CCC(C)C(=O)N1CC[C@H](OS(=O)(=O)O)C1 (stereo partly drawn) the APTT [1] was 39 s and the APTT [2] was 32 s.
For CCC(C)C(=O)N[C@@H](C(=O)[O-])C(C)(C)C.[Na+] (stereo partly drawn), the APTT [3] was 36 s.
CCC(C)C(=O)N1C[C@@H](OS(=O)(=O)O)C[C@@H]1C(=O)O (stereo partly drawn) gave an APTT [1] of 37 s and an APTT [2] of 100 s.
CCC(C)C(=O)N1C[C@@H](O)C[C@@H]1C(=O)O (relative stereo) showed an APTT [3] of 37 s.
In the case of CCC(C)C(=O)N1C[C@H](O)C[C@@H]1C(=O)O (relative stereo), the APTT [3] was 35 s.
